Results as given in ChEMBL document CHEMBL4513216, “Probing the Open Global Health Chemical Diversity Library for Multistage-Active Starting Points for Next-Generation Antimalarials” (ACS Infect Dis, 2020).

Assay: Toxicity liver stage against HepG2, at 10uM
Assay type: cell-based
Design: test concentration 10 uM, cell line HepG2-A16-CD81EGFP
Settings: human, HepG2-A16-CD81EGFP cells; read-out: INHIBITION
Summary of the method: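 Uninfected HepG2-A16-CD81EGFP cells, 3 × 10^3 per well, 1536-well, plated on prespotted compound at 10 μM final, parasite-free screening media added to match infected plates; puromycin 10 μM positive, DMSO 0.5% negative; run in parallel with 48 h PbLuc assay at 37 °C, 5% CO2; viability by CellTiter-Glo luminescence, normalized to controls.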

CCCc1nc(C)cc(N2CCNC(C(=O)Nc3ccc(C)nc3)C2)n1 (centres undefined)
cytotoxicity at 10 µM: -48.5%

CNS(=O)(=O)Cc1ccc(CNC(=O)c2cccc(C)n2)cc1
cytotoxicity at 10 µM: -3.79%

CC(=O)Nc1nc(C(=O)N2CCCCC2Cn2cc(C)cn2)cs1 (centres undefined)
cytotoxicity at 10 µM: -17.1%

COc1ccc(-c2cc3nc(CCNC(=O)CN(C)C)nn3cn2)cc1
cytotoxicity at 10 µM: 1.98%

Cc1ccccc1CN(C)C(=O)Cn1nc(-c2ccc(F)cc2)oc1=O
cytotoxicity at 10 µM: -19.3%

COc1cccc(-c2nccnc2C2CCN(C(C)=O)CC2)c1
cytotoxicity at 10 µM: 1.47%

Cc1ccc(CN2CCOC3(COCCN(S(C)(=O)=O)C3)C2)o1 (centres undefined)
cytotoxicity at 10 µM: 11.7%

CCc1n[nH]c(NC(=O)c2ccc(Cl)cn2)c1Br
cytotoxicity at 10 µM: -5.37%

Cc1nc(C)n(CC2CCCN(CCC(=O)N3CCOCC3)C2)n1 (centres undefined)
cytotoxicity at 10 µM: -6.7%

Cc1nn(C)c(C)c1C1CCCN1Cc1cccc(C(N)=O)c1 (centres undefined)
cytotoxicity at 10 µM: -10.2%

CN(C)C(=O)CN1C(=O)CO[C@@H]2CN(c3ccccn3)C[C@H]21
cytotoxicity at 10 µM: 12.3%

CC1CN(c2ccc(C#N)cn2)CCN1c1ccc2nncn2n1 (centres undefined)
cytotoxicity at 10 µM: 1.42%

Cc1cc(C(=O)NC(COCC(C)C)c2ccco2)no1 (centres undefined)
cytotoxicity at 10 µM: -8.71%

O=C(CC1OCCc2ccccc21)NCC1(O)CCCCC1 (centres undefined)
cytotoxicity at 10 µM: 1.07%

CCc1cc(CN(C)C(=O)c2cnon2)on1
cytotoxicity at 10 µM: 9.83%

Cc1nc2ccccc2nc1CN1CCc2c(nc(C3CC3)n2C)C1
cytotoxicity at 10 µM: 7.97%

Cc1ccc(C(=O)N2CCC(Oc3ccc(C)c(C)c3)CC2)c(=O)[nH]1
cytotoxicity at 10 µM: 12.9%

O=C(NCC1CCC(c2ccnc3ncnn23)CC1)c1ccccn1 (centres undefined)
cytotoxicity at 10 µM: 3.64%

COc1ccc(CN2CC[C@H](O)[C@@H]2Cc2cnn(C)c2)cc1
cytotoxicity at 10 µM: -81.7%

Cc1nn(C)c(C)c1CCC(=O)Nc1cn(C)c(=O)n(C)c1=O
cytotoxicity at 10 µM: 20.6%

CN1CCN([C@@H]2CN(C(=O)c3ccsc3)[C@@H]3CCCO[C@H]23)CC1
cytotoxicity at 10 µM: 6.74%

N#Cc1ccc(F)c(CNC(=O)NC(CO)c2ccccc2)c1 (centres undefined)
cytotoxicity at 10 µM: 4.16%

CCc1ccsc1C(=O)N1CCN(CC(C)(C)O)CC1
cytotoxicity at 10 µM: -13.1%

O=C(c1cccnc1)N1CCCC(Cc2nccs2)C1 (centres undefined)
cytotoxicity at 10 µM: -2.86%

COCCNC(=O)Nc1ccc(-n2cncn2)c(F)c1
cytotoxicity at 10 µM: -0.0868%

COCC(NC(=O)NCc1cccc(Cl)c1)c1ccco1 (centres undefined)
cytotoxicity at 10 µM: 6.4%

CCNC(=O)N1CCC2(C1)c1ccccc1S(=O)(=O)N2CCOC (centres undefined)
cytotoxicity at 10 µM: -151%

Cc1nc(N2CCOCC2)nc(C)c1NS(=O)(=O)c1ccccc1
cytotoxicity at 10 µM: -1.44%

CCNC(=O)NC(=O)CN1CCC(c2c[nH]c3ccc(OC)cc23)CC1
cytotoxicity at 10 µM: -12.9%

CO[C@H]1CNC[C@@H]1NC(=O)CCc1nc(-c2ccccc2)no1
cytotoxicity at 10 µM: -1.13%

Nc1nc(CNc2nccc(CCC(F)(F)F)n2)cs1
cytotoxicity at 10 µM: -2.38%

CC(=O)NCCNC(=O)c1cc(Br)c2c(c1)OCCO2
cytotoxicity at 10 µM: -1.54%

CC(=O)N1CCC2(CC1)CCN(C(=O)c1cccc(C(F)(F)F)c1)C2
cytotoxicity at 10 µM: -74.5%

CC1(C)[C@H](Cc2cc(CO)on2)C[C@@H]1NCc1ccc(CO)o1
cytotoxicity at 10 µM: -12.4%

CC(=O)N(C)c1nc(CN2CCCC2c2cnn(C)c2)cs1 (centres undefined)
cytotoxicity at 10 µM: -16.1%

COc1cc(N2C[C@H](C(=O)N3CCCC3)[C@@H]3CCO[C@@H]3C2)ncn1
cytotoxicity at 10 µM: -0.211%

CCC(=O)NCC(=O)NC(Cc1ccccc1)c1sccc1C (centres undefined)
cytotoxicity at 10 µM: 9.25%

CCN1C(=O)CCC12CCCN(CCc1ccccc1)C2 (centres undefined)
cytotoxicity at 10 µM: -0.449%

Cc1cc(C(O)CCNC(=O)COc2ccccc2F)c(C)o1 (centres undefined)
cytotoxicity at 10 µM: 0.931%

O=C(CCc1cccs1)N1CCc2[nH]nc(COc3ccccc3)c2C1
cytotoxicity at 10 µM: 0.621%

Cc1ccc(CN(CCCn2ccnc2)Cc2c[nH]cn2)s1
cytotoxicity at 10 µM: -4.99%

c1ccc2oc(CN3CCCC3Cn3cncn3)nc2c1 (centres undefined)
cytotoxicity at 10 µM: -17.2%

Cc1cc(-c2cnn(CCNC(=O)c3cccnc3)c2C2CC2)on1
cytotoxicity at 10 µM: 0.565%

CC1CN(CC(=O)NCc2cccs2)CCN1c1nccs1 (centres undefined)
cytotoxicity at 10 µM: -12.8%

CN(C)C[C@H]1CC[C@@H](Cc2ccc3c(cnn3C)c2)O1
cytotoxicity at 10 µM: -1.07%

COc1cc(Oc2ncccc2C(F)(F)F)ccc1CN1CCCC1
cytotoxicity at 10 µM: 38.8%

CN(C)CCCNC(=O)c1cc(Br)c2c(c1)OCCO2
cytotoxicity at 10 µM: 13.3%

CCOC(=O)C1CCN(C(=O)c2cc(F)ccc2-n2cnnn2)CC1
cytotoxicity at 10 µM: -0.121%

O=C(Cn1nc2c(cc1=O)CCCC2)N[C@@H](C(=O)O)c1ccccc1
cytotoxicity at 10 µM: 5.76%

CN(C)CCN(C)S(=O)(=O)Cc1ccc(Br)cc1
cytotoxicity at 10 µM: 0.936%

Cn1ncc2c(=O)[nH]c(N3CCN(C(=O)c4ccsc4)CC3)nc21
cytotoxicity at 10 µM: -6.17%

Cc1cnc(NC(=O)c2csc(NCC(C)C)n2)s1
cytotoxicity at 10 µM: 34.4%

CC(C)Cc1ncc2c(n1)CN(C(=O)c1ccc(CN3CCCC3)o1)C2
cytotoxicity at 10 µM: -1.66%

Clc1ccc2oc(C3CCN(Cc4nc(C5CC5)no4)CC3)nc2c1
cytotoxicity at 10 µM: -5.15%

CN(CCc1ccccn1)[C@@H]1CCN(c2cc(C(N)=O)ccn2)C[C@H]1O
cytotoxicity at 10 µM: -9.17%

CN1CCN(Cn2nc(-c3cccs3)ccc2=O)CC1
cytotoxicity at 10 µM: 2.63%

CC1c2ncc(COc3cccnc3)n2CCN1C(=O)Cc1ccco1 (centres undefined)
cytotoxicity at 10 µM: -5.13%

Cc1ccc(OCCCNC(=O)NC(C)c2nncn2C)cc1 (centres undefined)
cytotoxicity at 10 µM: -3.83%

CC(C)CC(=O)N1CCC(c2nnc3n2CCCCC3)CC1
cytotoxicity at 10 µM: -28%

CN1CC(NC(=O)Nc2cnn(-c3ccccc3Cl)c2)CCC1=O (centres undefined)
cytotoxicity at 10 µM: -1.54%

CCCn1nc(C(=O)NCc2nnc3n2CCC3)ccc1=O
cytotoxicity at 10 µM: -3.18%

Cc1cnn(CCNc2nc(C)cc(N(C)C)n2)c1
cytotoxicity at 10 µM: 5.36%

CCC(CC)CNCC1(S(C)(=O)=O)CCOCC1
cytotoxicity at 10 µM: 0.354%

COc1cccc(CN2CCN(Cc3ccc4nonc4c3)CC2=O)c1
cytotoxicity at 10 µM: -1.98%

CCN(CC(C)C#N)C(=O)CNc1ccc(C(N)=O)c(C)c1 (centres undefined)
cytotoxicity at 10 µM: 8.54%

O=C(NCc1ccccc1)c1nn(C2CCS(=O)(=O)C2)c2c1CCCC2 (centres undefined)
cytotoxicity at 10 µM: 5.92%

CC(Cn1cccn1)NC(=O)CCc1nc(C(C)(C)C)no1 (centres undefined)
cytotoxicity at 10 µM: 14.5%

Cc1c(NCc2cccc(C#N)c2)cccc1S(=O)(=O)NC1CC1
cytotoxicity at 10 µM: 42.5%

CN1CCc2[nH]cnc2C12CCN(Cc1ccc(S(C)(=O)=O)cc1)CC2
cytotoxicity at 10 µM: -3.72%

Cc1ccc(-c2noc([C@@H]3C[C@H](NC(=O)CC(C)(C)C)CN3C)n2)cc1
cytotoxicity at 10 µM: 7.35%

CCN(C)C(=O)c1ncn2c(C3CCN(S(C)(=O)=O)CC3)ccnc12
cytotoxicity at 10 µM: -3.68%

COc1ccc(N(C(=O)c2ccc(C)nc2)C(C)C)cc1F
cytotoxicity at 10 µM: -3.17%

COc1ccc(C(C)NCc2ccnn2C)cc1Cn1cccn1 (centres undefined)
cytotoxicity at 10 µM: 7.57%

CCN(CC)C(=O)CCNC(=O)N1CCC(c2ccccc2)C1 (centres undefined)
cytotoxicity at 10 µM: -3.26%

Cc1ccc(CN2CCn3c(CN(C)C(C)C)cnc3C2)s1
cytotoxicity at 10 µM: 8.33%

Cc1noc([C@@H]2CC[C@@H]3[C@@H](CCN3S(=O)(=O)c3cccnc3)O2)n1
cytotoxicity at 10 µM: -13.1%

COCCN1CCC(CNC(=O)Nc2ccc(-c3ccccc3)cc2)C1 (centres undefined)
cytotoxicity at 10 µM: -15.2%

O=C(NCCOc1ncc(Cl)cc1Cl)NCc1ccncc1
cytotoxicity at 10 µM: -1.86%

CCn1cc(NC(=O)NCC(c2ccc(OC)cc2)N(C)C)cn1 (centres undefined)
cytotoxicity at 10 µM: -2.4%

CS(=O)(=O)N[C@H]1CN(C(=O)c2cscn2)[C@@H]2CCCO[C@H]12
cytotoxicity at 10 µM: -84.6%

CN1CCN([C@H]2CCN(C(=O)c3nn(C)cc3Cl)C[C@H]2CCCO)CC1
cytotoxicity at 10 µM: -2.86%

CN(Cc1cc(-c2ccncc2)no1)Cc1nccn1C
cytotoxicity at 10 µM: 0.884%

O=C(Nc1cnccn1)[C@@H]1COC[C@H]2CN(c3ncc(F)cn3)C[C@H]21
cytotoxicity at 10 µM: -11.7%

CN1C(Cn2cccn2)C[C@@H]2CN(Cc3cnn(C)c3)CC[C@@H]21 (some centres undefined)
cytotoxicity at 10 µM: 3.16%

CC[C@H](C)[C@H](NC(=O)c1ccccc1-n1cnnn1)C(=O)OC
cytotoxicity at 10 µM: 5.16%

COc1ccc(OC)c(-n2cnnc2C)c1
cytotoxicity at 10 µM: 1.24%

COc1ccc(C2(C(=O)N3CC(c4cccnc4)C3)CC2(C)C)cc1 (centres undefined)
cytotoxicity at 10 µM: 12.3%

CC(C)C1COC2(CCN(Cc3ccco3)CC2)C1 (centres undefined)
cytotoxicity at 10 µM: -3.57%

COc1cccc(C(=O)NCc2ccccc2S(=O)(=O)N(C)C)c1
cytotoxicity at 10 µM: -5.52%

CC(OCC1CC1)C(=O)Nc1nccn1Cc1ccccc1 (centres undefined)
cytotoxicity at 10 µM: -6.79%

CC(C)[C@H](Nc1nc(C2CCCC2)nc2c1cnn2C)C(N)=O
cytotoxicity at 10 µM: -51.5%

CCc1nc(CN(C(C)=O)C2CCN(CCc3ccccc3)C2)no1 (centres undefined)
cytotoxicity at 10 µM: -2.18%

COC(=O)[C@@H](NC(=O)Nc1ccc(C(C)=O)cc1)C(C)C
cytotoxicity at 10 µM: 10.1%

CCCNC(=O)CSc1nnc2[nH]c(=O)c3c(n12)CCCC3
cytotoxicity at 10 µM: -83.3%

COC(=O)c1cccn1C1CCN(Cc2ccccc2)CC1
cytotoxicity at 10 µM: -12%

O=C(CCNC(=O)c1sccc1-c1ccccc1)NC1CCS(=O)(=O)C1 (centres undefined)
cytotoxicity at 10 µM: 1.9%

CC(=O)N1CCCN(C(=O)NCCCn2cncn2)CC1
cytotoxicity at 10 µM: -10.1%

COc1ccc(Cl)cc1C(=O)N1C[C@@H](NC(=O)N(C)C)[C@H](C(C)C)C1
cytotoxicity at 10 µM: -1.41%

CC(C)C(C)(C#N)NC(=O)Cn1cc(I)cn1 (centres undefined)
cytotoxicity at 10 µM: 18.1%

CCCn1ccnc1-c1nccn1CCC(N)=O
cytotoxicity at 10 µM: -10.3%

CS(=O)(=O)CCCOc1cccc(-n2cccn2)c1
cytotoxicity at 10 µM: -9.22%

CCN(C)c1ncnc2c1CCN(C(=O)COC)CC2
cytotoxicity at 10 µM: 1.75%

CC(C)NC(=O)N1CC[C@@H](N(C)C)[C@@H]1Cc1ccncc1
cytotoxicity at 10 µM: 5.53%

c1cncc(CN2CCC(c3csc4nccn34)CC2)c1
cytotoxicity at 10 µM: 2.9%

CC(C)(C)NC(=O)c1ccn(COc2c(Cl)cccc2Cl)n1
cytotoxicity at 10 µM: 3.02%

CC(=O)N1CCNCC1c1cccc(C(=O)N(C)C)c1 (centres undefined)
cytotoxicity at 10 µM: 4.45%

CC(Nc1nccc(CCC(F)(F)F)n1)c1nc(-c2ccncc2)no1 (centres undefined)
cytotoxicity at 10 µM: 4.74%

Cn1nc(Br)c2c(NCCS(N)(=O)=O)ncnc21
cytotoxicity at 10 µM: 15.8%

Cc1ccc2c(c1)c(CNC(=O)C1CCN(C(C)C)CC1)nn2C
cytotoxicity at 10 µM: -14.8%
